Source: ChEMBL document CHEMBL1275516, “Macrolide antibiotic-mediated downregulation of MexAB-OprM efflux pump expression in Pseudomonas aeruginosa” (2008)
Values after ≈ are worked out from the molar mass of the structure shown.

Assays:
Format in all cases: functional
Pseudomonas aeruginosa [1] = assay: Inhibition of MexAB-OprM efflux pump expression in Pseudomonas aeruginosa TNP090 mutant harboring las and rhl gene at 0.125 ug/ml by Cat-2,3-diO reporter gene assay relative to untreated control; settings: values are per cent of control
Method in brief: (§1)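 Overnight TNP090 (mexB::xylE reporter) preculture diluted 10,000-fold into fresh medium with or without antibiotic, dosed as fractions of the TNP090 MIC. Shaken at 200 rpm, 37°C, for 9 h to A600 ~1.5 (early stationary phase). Extracts made by French press at 130 MPa, then centrifuged at 13,000 × g. Cat-2,3-diO activity expressed relative to drug-free culture.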

Pseudomonas aeruginosa [2] = assay: Antibacterial activity against MeXAB-OprM deficient Pseudomonas aeruginosa TNP077 selected after 1.0 ug/ml of azithromycin by agar dilution method
Method in brief: (§2)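 Agar dilution on Mueller-Hinton agar with an inoculum of 150 CFU/5 μl per spot. Plates were run with or without 1.0 μg/ml azithromycin incorporated in the agar, and MIC was read for each strain.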

Pseudomonas aeruginosa [3] = assay: Inhibition of MexAB-OprM efflux pump expression in Pseudomonas aeruginosa TNP090 mutant harboring las and rhl gene at 0.06 ug/ml by Cat-2,3-diO reporter gene assay relative to untreated control; settings: values are per cent of control; method in brief: as §1
Pseudomonas aeruginosa [4] = assay: Antibacterial activity against Pseudomonas aeruginosa TNP030 by agar dilution method; method in brief: as §2
Pseudomonas aeruginosa [5] = assay: Antibacterial activity against Pseudomonas aeruginosa PAO4290 by agar dilution method; method in brief: as §2
Pseudomonas aeruginosa [6] = assay: Inhibition of MexAB-OprM efflux pump expression in Pseudomonas aeruginosa TNP090 mutant harboring las and rhl gene at 0.03 ug/ml by Cat-2,3-diO reporter gene assay relative to untreated control; settings: values are per cent of control; method in brief: as §1
Pseudomonas aeruginosa [7] = assay: Antibacterial activity against Pseudomonas aeruginosa TNP030 selected after 1.0 ug/ml of azithromycin by agar dilution method; method in brief: as §2
Pseudomonas aeruginosa [8] = assay: Antibacterial activity against MeXAB-OprM deficient Pseudomonas aeruginosa TNP077 by agar dilution method; method in brief: as §2
Pseudomonas aeruginosa [9] = assay: Inhibition of MexAB-OprM efflux pump expression in Pseudomonas aeruginosa TNP090 mutant harboring las and rhl gene at 0.016 ug/ml by Cat-2,3-diO reporter gene assay relative to untreated control; settings: values are per cent of control; method in brief: as §1
Pseudomonas aeruginosa [10] = assay: Antibacterial activity against Pseudomonas aeruginosa PAO4290 selected after 1.0 ug/ml of azithromycin by agar dilution method; method in brief: as §2
Pseudomonas aeruginosa [11] = assay: Antibacterial activity against Pseudomonas aeruginosa TNP090 harboring chromosomal mexB::xylE fusion construct by agar dilution method
Method in brief: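 Agar dilution MIC on Mueller-Hinton agar; inoculum 5 × 10^3 cells per spot.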

Pseudomonas aeruginosa [12] = assay: Inhibition of MexAB-OprM efflux pump expression in rhl1 deficient Pseudomonas aeruginosa TNP092 at 1 ug/ml after 9 hrs by Cat-2,3-diO reporter gene assay; settings: TNP092, 9 h, values are per cent of control
Method in brief: (§3)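 Reporter strains lacking lasI, rhlI or both were diluted 10,000-fold from overnight culture into fresh medium with or without 1 μg/ml azithromycin. Cultures were shaken at 200 rpm, 37°C for 9 h (A600 ~1.5, early stationary phase). Cat-2,3-diO activity was assayed in cell extracts and […].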

Pseudomonas aeruginosa [13] = assay: Inhibition of MexAB-OprM efflux pump expression in Pseudomonas aeruginosa at 1.0 ug/ml
Method in brief: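 TNP090 (las+ rhl+, mexB::xylE reporter) overnight culture was diluted 100,000-fold (A600 3 × 10−5) into LB with or without 1 μg/ml azithromycin and shaken at 200 rpm, 37°C. Cells were harvested at ~4.5 h (drug-free) or 5.5 h (drug), then at plus 2, 4 and 6 h. Cat-2,3-diO activity was measured in French-press extracts (1 unit = 1 nmol substrate/min/mg protein). Results are representative of repeated experiments.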

Pseudomonas aeruginosa [14] = assay: Inhibition of MexAB-OprM efflux pump expression in Pseudomonas aeruginosa TNP090 mutant harboring las and rhl gene at 0.25 ug/ml by Cat-2,3-diO reporter gene assay relative to untreated control; settings: values are per cent of control; method in brief: as §1
Pseudomonas aeruginosa [15] = assay: Inhibition of MexAB-OprM efflux pump expression in Pseudomonas aeruginosa TNP090 mutant harboring las and rhl gene at 1 ug/ml after 11.5 hrs by Cat-2,3-diO reporter gene assay relative to untreated control; settings: TNP090, 11.5 h
Method in brief: (§4)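 Overnight TNP090 preculture diluted 100,000-fold (A600 3 × 10−5) in LB with or without 1 μg/ml azithromycin. Grown at 37°C with 200 rpm rotation and harvested at 5.5 h (AZM) or 4.5 h (drug-free), then at +2, +4 and +6 h. French-press extracts (130 MPa ×3), 13,000 × g supernatant assayed for Cat-2,3-diO. 1 unit = 1 nmol substrate/min/mg protein. Representative of repeated experiments.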

Pseudomonas aeruginosa [16] = assay: Inhibition of MexAB-OprM efflux pump expression in Pseudomonas aeruginosa TNP090 mutant harboring las and rhl gene at 0.5 ug/ml by Cat-2,3-diO reporter gene assay relative to untreated control; settings: values are per cent of control; method in brief: as §1
Pseudomonas aeruginosa [17] = assay: Inhibition of MexAB-OprM efflux pump expression in las1 and rhl1 deficient Pseudomonas aeruginosa TNP093 at 1 ug/ml after 9 hrs by Cat-2,3-diO reporter gene assay; settings: TNP093, 9 h, values are per cent of control; method in brief: as §3
Pseudomonas aeruginosa [18] = assay: Inhibition of MexAB-OprM efflux pump expression in Pseudomonas aeruginosa TNP090 mutant harboring las and rhl gene at 1 ug/ml after 5.5 hrs by Cat-2,3-diO reporter gene assay relative to untreated control; settings: TNP090, 5.5 h; method in brief: as §4
Pseudomonas aeruginosa [19] = assay: Inhibition of MexAB-OprM efflux pump expression in Pseudomonas aeruginosa TNP090 mutant harboring las and rhl gene at 1 ug/ml after 9.5 hrs by Cat-2,3-diO reporter gene assay relative to untreated control; settings: TNP090, 9.5 h; method in brief: as §4
Pseudomonas aeruginosa [20] = assay: Inhibition of MexAB-OprM efflux pump expression in las1 deficient Pseudomonas aeruginosa TNP091 at 1 ug/ml after 9 hrs by Cat-2,3-diO reporter gene assay; settings: TNP091, 9 h, values are per cent of control; method in brief: as §3
Pseudomonas aeruginosa [21] = assay: Inhibition of MexAB-OprM efflux pump expression in Pseudomonas aeruginosa TNP090 mutant harboring las and rhl gene at 1 ug/ml by Cat-2,3-diO reporter gene assay; method in brief: as §4
Pseudomonas aeruginosa [22] = assay: Inhibition of MexAB-OprM efflux pump expression in Pseudomonas aeruginosa TNP090 mutant harboring las and rhl gene at 1 ug/ml by Cat-2,3-diO reporter gene assay relative to untreated control; settings: values are per cent of control; method in brief: as §1
Pseudomonas aeruginosa [23] = assay: Inhibition of MexAB-OprM efflux pump expression in Pseudomonas aeruginosa TNP090 mutant harboring las and rhl gene at 1 ug/ml after 7.5 hrs by Cat-2,3-diO reporter gene assay relative to untreated control; settings: TNP090, 7.5 h; method in brief: as §4

Row | SMILES | MIC (Pseudomonas aeruginosa [2]) [µg/mL] | MIC (Pseudomonas aeruginosa [4]) [µg/mL] | MIC (Pseudomonas aeruginosa [5]) [µg/mL] | MIC (Pseudomonas aeruginosa [7]) [µg/mL] | MIC (Pseudomonas aeruginosa [8]) [µg/mL] | MIC (Pseudomonas aeruginosa [10]) [µg/mL] | also measured
1 | CN(C)[C@@H]1C(O)=C(C(N)=O)C(=O)[C@@]2(O)C(O)=C3C(=O)c4c(O)cccc4[C@@](C)(O)[C@H]3C[C@@H]12 [TETRACYCLINE] | 0.39 | 50 (≈ 113 µM) | 12.5 (≈ 28.1 µM) | 50 | 0.39 (≈ 0.878 µM) | 3.13 | response, % of control at 0.125 µg/mL (Pseudomonas aeruginosa [1]): 51%; response, % of control at 0.06 µg/mL (Pseudomonas aeruginosa [3]): 69%; response, % of control at 0.03 µg/mL (Pseudomonas aeruginosa [6]): 94%; response, % of control at 0.016 µg/mL (Pseudomonas aeruginosa [9]): 103%
2 | CC1(C)S[C@@H]2[C@H](NC(=O)C(C(=O)O)c3ccccc3)C(=O)N2[C@H]1C(=O)O (stereo partly specified) [CARBENICILLIN] | 1.56 | 200 (≈ 529 µM) | 50 (≈ 132 µM) | 200 | 0.78 (≈ 2.06 µM) | 12.5 | 
3 | CC(C)(O/N=C(\C(=O)N[C@@H]1C(=O)N2C(C(=O)[O-])=C(C[n+]3ccccc3)CS[C@H]12)c1csc(N)n1)C(=O)O [CEFTAZIDIME] | 0.39 | 3.13 (≈ 5.73 µM) | 1.56 (≈ 2.85 µM) | 3.13 | 0.39 (≈ 0.714 µM) | 1.56 | 
4 | C[C@H]1[C@H](NC(=O)/C(=N\OC(C)(C)C(=O)O)c2csc(N)n2)C(=O)N1S(=O)(=O)O [AZTREONAM] | 0.1 | 12.5 (≈ 28.7 µM) | 3.12 (≈ 7.17 µM) | 12.5 | 0.1 (≈ 0.23 µM) | 1.56 | 
5 | CO[C@@H]1[C@@H](OC(N)=O)[C@@H](O)[C@H](Oc2ccc3c(O)c(NC(=O)c4ccc(O)c(CC=C(C)C)c4)c(=O)oc3c2C)OC1(C)C [NOVOBIOCIN] | 12.5 | > 1200 | 800 (≈ 1310 µM) | > 1200 | 12.5 (≈ 20.4 µM) | 200 | 
6 | CC1COc2c(N3CCN(C)CC3)c(F)cc3c(=O)c(C(=O)O)cn1c23 (stereo unspecified) [OFLOXACIN] | 0.05 | > 1.56 | 0.78 (≈ 2.16 µM) | > 1.56 | 0.05 (≈ 0.138 µM) | 0.78 | 
7 | CC[C@H]1OC(=O)[C@H](C)[C@@H](O[C@H]2C[C@@](C)(OC)[C@@H](O)[C@H](C)O2)[C@H](C)[C@@H](O[C@@H]2O[C@H](C)C[C@H](N(C)C)[C@H]2O)[C@](C)(O)C[C@@H](C)CN(C)[C@H](C)[C@@H](O)[C@]1(C)O [AZITHROMYCIN] |  |  |  |  |  |  | response, % of control at 0.125 µg/mL (Pseudomonas aeruginosa [1]): 85%; MIC (Pseudomonas aeruginosa [11]): 6.25 µg/mL (≈ 8.34 µM); response, % of control at 1 µg/mL (Pseudomonas aeruginosa [12]): 90%; inhibition at 1 µg/mL (Pseudomonas aeruginosa [13]): 70%; response, % of control at 0.25 µg/mL (Pseudomonas aeruginosa [14]): 78%; inhibition at 1 µg/mL (Pseudomonas aeruginosa [15]): -63%; response, % of control at 0.5 µg/mL (Pseudomonas aeruginosa [16]): 65%; response, % of control at 1 µg/mL (Pseudomonas aeruginosa [17]): 100%; inhibition at 1 µg/mL (Pseudomonas aeruginosa [18]): -30.9%; inhibition at 1 µg/mL (Pseudomonas aeruginosa [19]): -70.2%; response, % of control at 1 µg/mL (Pseudomonas aeruginosa [20]): 99%; Activity (Pseudomonas aeruginosa [21]): 44.3; response, % of control at 1 µg/mL (Pseudomonas aeruginosa [22]): 37%; inhibition at 1 µg/mL (Pseudomonas aeruginosa [23]): -73%
8 | O=C(N[C@H](CO)[C@H](O)c1ccc([N+](=O)[O-])cc1)C(Cl)Cl [CHLORAMPHENICOL] | 0.39 | 200 (≈ 619 µM) | 25 (≈ 77.4 µM) | 200 | 0.39 (≈ 1.21 µM) | 6.25 | 
9 | C[C@@H](O)[C@H]1C(=O)N2C(C(=O)O)=C(SCCNC=N)C[C@H]12 [IMIPENEM ANHYDROUS] | 0.78 | 0.78 (≈ 2.61 µM) | 0.78 (≈ 2.61 µM) | 0.78 | 0.78 (≈ 2.61 µM) | 0.78 | 
